The record followed here is ChEMBL document CHEMBL4359879, “Synthesis and evaluation of 2-carboxy indole derivatives as potent and selective anti-leukemic agents” (Eur J Med Chem, 2019).

Calls of active or inactive are those of the source. The calls are words filed in the database; no cut-off is given here.

Experiment [1] relates to RS4-11. Description: Induction of apoptosis in human RS4:11 cells assessed as accumulation of cells at G1 phase at 300 nM incubated for 18 hrs in presence of PARP antibody by immunofluorescent staining based flow cytometric analysis relative to control. The class given is functional. The method, boiled down: (§1)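 RS4;11 cells treated with 300 nM or DMSO vehicle for 18 h, then pulsed with 10 μM BrdU for 1 h. Harvested cells immunostained for BrdU/PI (cell cycle), γH2AX (DNA damage) and PARP (apoptosis). Multicolor flow cytometry gated G1, sub-G2-like, G2/M and sub-G0/G1 populations.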
(Flow cytometry measures light scatter and fluorescence of single cells or particles in a stream.)

Experiment [2] deals with HL-60. Description: Effect on human HL60 cells assessed as fold change in GBP3 gene expression at 1.085 uM incubated for 6 hrs by microarray-based method. In kind it is functional. The method, boiled down: (§2)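 HL60 cells were treated in triplicate with 1.085 µM or vehicle for 6 h. Total RNA was extracted with on-column DNase treatment and profiled on expression arrays.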

For experiment [3], the system named is RS4-11. Description: Induction of DNA damage in human RS4:11 cells assessed as accumulation of cells at sub G2 phase at 300 nM incubated for 18 hrs in presence of H2AX antibody by immunofluorescent staining based flow cytometric analysis relative to control. The class given is functional. The method, boiled down: as §1
In experiment [4] the test system is HL-60. Description: Effect on human HL60 cells assessed as increase in p53 protein expression at 300 nM incubated for 15 to 360 mins by Western blot analysis. The class given is functional, cell-based. The method, boiled down:
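Leukemia cells (RS4;11, CEM, HL60) treated with 300 nM for 0, 15, 30, 60 and 360 min. Western blotting for β-tubulin and p53, with lamin B1 as loading control and chemiluminescent detection.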
(In general: In western blotting, separated proteins are transferred to a membrane and probed.)

In experiment [5] the test system is HL-60. Description: Effect on human HL60 cells assessed as fold change in PPP1R1A gene expression at 1.085 uM incubated for 6 hrs by microarray-based method. The class given is functional. The method, boiled down: as §2
The test system of experiment [6] is HL-60. As to the kind of experiment: Effect on human HL60 cells assessed as fold change in RAB39B gene expression at 1.085 uM incubated for 6 hrs by microarray-based method. In kind it is functional. The method, boiled down:
as §2

As to `COC(=O)c1[nH]c2cc(OC)ccc2c1-c1ccc(C(F)(F)F)cc1`, the Activity with RS4-11 [1] stood at 7%; in the experiment on RS4-11 [3], 2.3%. The entries for the “fold change (FC)” value in the experiment with HL-60 [2], in the experiment on HL-60 [5] and with HL-60 [6] were -1.62, -1.7 and -1.53, respectively. Further, in the experiment on HL-60 [4], the outcome was Active.
